Reference: ChEMBL document CHEMBL3272173, “Synthesis and biological activity of peptide antagonists of luliberin (luteinizing hormone-releasing hormone)” (J Med Chem, 1979)
Numbered stars: 1 amine (or outer) side, 2 acyl side, 3 side chain; on linkers, the order of the positions; unused ones are H or OH. Peptide text beside a SMILES is read from it. * marks the point of attachment. NHcHex = C1CCC(N*)CC1; CO = O=C([*:1])[*:2]

What was measured:
[1] = system: Rattus norvegicus; assay: Antiovulatory activity in CD rat assessed as blockade of ovulation at 1 mg, sc administered as six doses at 1200, 1230, 1300, 1350, 1400 and 1450 hrs during proestrus stage measured during estrus stage by dissecting microscopic analysis; format: functional
Summary of the method: (§1)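 Cycling Charles River CD rats were given six subcutaneous injections of analogue in 0.1 mL propylene glycol on the afternoon of proestrus, and controls received vehicle alone. Rats were killed the next morning (estrus). Ovulating animals were scored and ova in the oviducts were counted under a dissecting microscope.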

[2] = system: Rattus norvegicus; assay: Antiovulatory activity in sc dosed CD rat assessed as blockade of ovulation administered as six doses at 1200, 1230, 1300, 1350, 1400 and 1450 hrs during proestrus stage measured during estrus stage by dissecting microscopic analysis; format: functional; summary of the method: as §1
[3] = molecular target: T1, Gonadotropin-releasing hormone receptor (Rattus norvegicus) (UniProt P30969); assay: In vitro antagonist activity at GNRHR in CD rat anterior pituitary gland assessed as inhibition of LH-RH-stimulated LH release at compound to LH-RH molar ratio of 1000 after 4 hrs by radioimmunoassay; settings: concentration not given here
T1 sequence (whole entry): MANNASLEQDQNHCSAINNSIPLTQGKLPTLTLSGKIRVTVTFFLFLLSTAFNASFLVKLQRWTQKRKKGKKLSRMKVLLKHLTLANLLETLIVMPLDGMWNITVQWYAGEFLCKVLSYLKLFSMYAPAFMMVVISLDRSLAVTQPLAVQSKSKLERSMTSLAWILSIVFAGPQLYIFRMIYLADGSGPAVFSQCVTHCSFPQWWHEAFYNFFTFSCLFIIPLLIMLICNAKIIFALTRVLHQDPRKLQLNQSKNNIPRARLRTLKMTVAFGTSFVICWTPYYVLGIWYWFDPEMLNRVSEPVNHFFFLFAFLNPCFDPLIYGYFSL
Summary of the method: (§2)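 Anterior pituitaries from diestrus CD rats (200-250 g) were dissociated enzymatically (collagenase, hyaluronidase, then Viokase). Cells were cultured 4 days at 1.67 × 10^5 cells/mL in DME with 10% horse serum and 2.5% fetal calf serum, then washed serum-free. Duplicate cultures received LH-RH (2-5 × 10^-10 M) with a single analogue concentration in serum-free DME for 4 h at 37 °C. LH in the medium was measured by RIA and reported as % inhibition of LH-RH-stimulated release.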

[4] = molecular target: T1, Gonadotropin-releasing hormone receptor (Rattus norvegicus); assay: In vitro antagonist activity at GNRHR in CD rat anterior pituitary gland assessed as ratio of molar concentration of compound to LH-RH for inhibition of LH-RH-stimulated LH release after 4 hrs by radioimmunoassay
Summary of the method: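 Monolayers were cultured 4 days from dissociated anterior pituitary cells of diestrus CD rats. They were exposed in duplicate to LH-RH (2-5 × 10^-10 M) plus multiple analogue concentrations in serum-free DME for 4 h at 37 °C. LH in the medium was measured by radioimmunoassay. The ED50 molar ratio is the analogue:LH-RH molar ratio giving 50% inhibition of LH-RH-stimulated LH release.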

[5] = molecular target: T1, Gonadotropin-releasing hormone receptor (Rattus norvegicus); assay: In vitro antagonist activity at GNRHR in CD rat anterior pituitary gland assessed as inhibition of LH-RH-stimulated LH release at compound to LH-RH molar ratio of 200 after 4 hrs by radioimmunoassay; settings: concentration not given here; summary of the method: as §2

SMILES	inhibition (INH) [1]	ED50 [2]	inhibition [3]	ED50 [4]	inhibition [5]
CC[C@H](C)[C@H](NC(=O)OCc1ccccc1)C(=O)N[C@@H](Cc1c[nH]c2ccccc12)C(=O)N[C@@H](CO)C(=O)N[C@@H](Cc1ccc(O)cc1)C(=O)NCC(=O)N[C@@H](CC(C)C)C(=O)N[C@@H](CCCNC(=N)N)C(=O)N1CCC[C@H]1C(=O)NCC(N)=O.Cl (HELM PEPTIDE1{[O=C(OCc1ccccc1)[*:2]].I.W.S.Y.G.L.R.P.G.[am]}$$$$V2.0)	20%	>1 mg	70%		
CC(C)C[C@H](NC(=O)CNC(=O)[C@H](Cc1ccc(O)cc1)NC(=O)[C@H](CO)NC(=O)[C@H](Cc1c[nH]c2ccccc12)NC(=O)NC1CCCCC1)C(=O)N[C@@H](CCCNC(=N)N)C(=O)N1CCC[C@H]1C(=O)NCC(N)=O ({NHcHex-CO}-WSYGLRPG-NH2)			19%		
CC(C)C[C@H](NC(=O)CNC(=O)[C@H](Cc1ccc(O)cc1)NC(=O)[C@H](CO)NC(=O)[C@H](Cc1c[nH]c2ccccc12)NC(=O)[C@H](Cc1ccc(O)cc1)NC(=O)OCc1ccccc1)C(=O)N[C@@H](CCCNC(=N)N)C(=O)N1CCC[C@H]1C(=O)NCC(N)=O (HELM PEPTIDE1{[O=C(OCc1ccccc1)[*:2]].Y.W.S.Y.G.L.R.P.G.[am]}$$$$V2.0)			16%		
CC(C)C[C@H](NC(=O)CNC(=O)[C@H](Cc1ccc(O)cc1)NC(=O)[C@H](CO)NC(=O)[C@H](Cc1c[nH]c2ccccc12)NC(=O)[C@H](CCC(N)=O)NC(=O)OC(C)(C)C)C(=O)N[C@@H](CCCNC(=N)N)C(=O)N1CCC[C@H]1C(=O)NCC(N)=O (HELM PEPTIDE1{[CC(C)(C)OC(=O)[*:2]].Q.W.S.Y.G.L.R.P.G.[am]}$$$$V2.0)			15%		
CC(C)C[C@H](NC(=O)CNC(=O)[C@H](Cc1ccc(O)cc1)NC(=O)[C@H](CO)NC(=O)[C@H](Cc1c[nH]c2ccccc12)NC(=O)[C@@H](NC(=O)OCc1ccccc1)C(C)C)C(=O)N[C@@H](CCCNC(=N)N)C(=O)N1CCC[C@H]1C(=O)NCC(N)=O (HELM PEPTIDE1{[O=C(OCc1ccccc1)[*:2]].V.W.S.Y.G.L.R.P.G.[am]}$$$$V2.0)			48%		
CCNC(=O)[C@@H]1CCCN1C(=O)[C@H](CCCNC(=N)N)NC(=O)[C@H](CC(C)C)NC(=O)[C@H](NC(=O)[C@H](Cc1ccc(O)cc1)NC(=O)[C@H](CO)NC(=O)[C@H](Cc1c[nH]c2ccccc12)NC(=O)[C@H](CCC(N)=O)NC(=O)OCc1ccccc1)[C@@H](O)c1ccccc1.Cl	100%	0.4 mg			
CC(C)C[C@H](NC(=O)CNC(=O)[C@H](Cc1ccc(O)cc1)NC(=O)[C@H](CO)NC(=O)[C@H](Cc1c[nH]c2ccccc12)NC(=O)[C@H](CC(C)C)NC(=O)OCc1ccccc1)C(=O)N[C@@H](CCCNC(=N)N)C(=O)N1CCC[C@H]1C(=O)NCC(N)=O.Cl (HELM PEPTIDE1{[O=C(OCc1ccccc1)[*:2]].L.W.S.Y.G.L.R.P.G.[am]}$$$$V2.0)	40%	>3 mg	95%	750 molar ratio	
CC(=O)O.CCNC(=O)[C@@H]1CCCN1C(=O)[C@H](CCCNC(=N)N)NC(=O)[C@H](CC(C)C)NC(=O)[C@@H](CO)NC(=O)[C@H](Cc1ccc(O)cc1)NC(=O)[C@H](CO)NC(=O)[C@H](Cc1c[nH]c2ccccc12)NC(=O)[C@H](CCC(N)=O)NC(=O)OCc1ccccc1	0%	>1 mg			50%
CCNC(=O)CNC(=O)[C@@H]1CCCN1C(=O)[C@H](CCCNC(=N)N)NC(=O)[C@H](CC(C)C)NC(=O)CNC(=O)[C@H](Cc1ccc(O)cc1)NC(=O)[C@H](CO)NC(=O)[C@H](Cc1c[nH]c2ccccc12)NC(=O)[C@H](CCC(N)=O)NC(=O)OCc1ccccc1 (HELM PEPTIDE1{[O=C(OCc1ccccc1)[*:2]].Q.W.S.Y.G.L.R.P.G.[CCN[*:1]]}$$$$V2.0)			40%		
CCNC(=O)[C@@H]1CCCN1C(=O)[C@H](CCCNC(=N)N)NC(=O)[C@H](CC(C)C)NC(=O)[C@@H](C)NC(=O)[C@H](Cc1ccc(O)cc1)NC(=O)[C@H](CO)NC(=O)[C@H](Cc1c[nH]c2ccccc12)NC(=O)[C@H](CCC(N)=O)NC(=O)OCc1ccccc1.Cl	20%	>3 mg	100%		
CC(C)C[C@H](NC(=O)[C@@H](CO)NC(=O)[C@H](Cc1ccc(O)cc1)NC(=O)[C@H](CO)NC(=O)[C@H](Cc1c[nH]c2ccccc12)NC(=O)[C@H](COCc1ccccc1)NC(=O)OC(C)(C)C)C(=O)N[C@@H](CCCNC(=N)N)C(=O)N1CCC[C@H]1C(=O)NCC(N)=O.Cl	0%	>1 mg			68%
CC(=O)O.CCNC(=O)[C@@H]1CCCN1C(=O)[C@H](CCCNC(=N)N)NC(=O)[C@H](CC(C)C)NC(=O)[C@@H](Cc1ccc(OC)cc1)NC(=O)[C@H](Cc1ccc(O)cc1)NC(=O)[C@H](CO)NC(=O)[C@H](Cc1c[nH]c2ccccc12)NC(=O)[C@H](COCc1ccccc1)NS(C)(=O)=O	0%	>1 mg			75%
CC(C)C[C@H](NC(=O)[C@@H](Cc1ccccc1)NC(=O)[C@H](Cc1ccc(O)cc1)NC(=O)[C@H](CO)NC(=O)[C@H](Cc1c[nH]c2ccccc12)NC(=O)[C@H](CCC(N)=O)NC(=O)OCc1ccccc1)C(=O)N[C@@H](CCCNC(=N)N)C(=O)N1CCC[C@H]1C(=O)NCC(N)=O.Cl		>1 mg			
CC(=O)O.CC(C)C[C@H](NC(=O)[C@@H](Cc1ccccc1)NC(=O)[C@H](Cc1ccc(O)cc1)NC(=O)[C@H](CO)NC(=O)[C@H](Cc1c[nH]c2ccccc12)NC(=O)[C@H](CCC(N)=O)NC(=O)OCc1ccccc1)C(=O)N[C@@H](CCCNC(=N)N)C(=O)N1CCC[C@H]1C(=O)NCC(N)=O	20%	>3 mg			
CC(C)C[C@H](NC(=O)CNC(=O)[C@H](Cc1ccc(O)cc1)NC(=O)[C@H](CO)NC(=O)[C@H](Cc1c[nH]c2ccccc12)NC(=O)[C@H](CCC(N)=O)NC=O)C(=O)N[C@@H](CCCNC(=N)N)C(=O)N1CCC[C@H]1C(=O)NCC(N)=O (HELM PEPTIDE1{[O=C[*:2]].Q.W.S.Y.G.L.R.P.G.[am]}$$$$V2.0)			0%		
CC(C)C[C@H](NC(=O)CNC(=O)[C@H](Cc1ccc(O)cc1)NC(=O)[C@H](CO)NC(=O)[C@H](Cc1c[nH]c2ccccc12)NC(=O)Cc1ccccc1)C(=O)N[C@@H](CCCNC(=N)N)C(=O)N1CCC[C@H]1C(=O)NCC(N)=O (HELM PEPTIDE1{[O=C(Cc1ccccc1)[*:2]].W.S.Y.G.L.R.P.G.[am]}$$$$V2.0)			51%		
CCNC(=O)[C@@H]1CCCN1C(=O)[C@H](CCCNC(=N)N)NC(=O)[C@H](CC(C)C)NC(=O)CNC(=O)[C@H](Cc1ccc(O)cc1)NC(=O)[C@H](CO)NC(=O)[C@H](Cc1c[nH]c2ccccc12)NC(=O)[C@H](CC(C)C)NC(=O)OCc1ccccc1.Cl	20%	>1 mg	81%		
CC(C)C[C@H](NC(=O)CNC(=O)[C@H](Cc1ccc(O)cc1)NC(=O)[C@H](CO)NC(=O)[C@H](Cc1c[nH]c2ccccc12)NC(=O)[C@H](CC(N)=O)NC(=O)OCc1ccccc1)C(=O)N[C@@H](CCCNC(=N)N)C(=O)N1CCC[C@H]1C(=O)NCC(N)=O (HELM PEPTIDE1{[O=C(OCc1ccccc1)[*:2]].N.W.S.Y.G.L.R.P.G.[am]}$$$$V2.0)			35%		
CC(C)C[C@H](NC(=O)[C@@H](Cc1ccc(O)cc1)NC(=O)[C@H](Cc1ccc(O)cc1)NC(=O)[C@H](CO)NC(=O)[C@H](Cc1c[nH]c2ccccc12)NC(=O)[C@@H](Cc1ccccc1)NC(=O)OCc1ccccc1)C(=O)N[C@@H](CCCNC(=N)N)C(=O)N1CCC[C@H]1C(=O)NCC(N)=O.Cl	0%	>1 mg			83%
